{
  "source": "ChEMBL document CHEMBL2440001",
  "about": "“Design and synthesis of novel 3,5-bis-N-(aryl/heteroaryl) carbamoyl-4-aryl-1,4-dihydropyridines as small molecule BACE-1 inhibitors” (Bioorg Med Chem, 2013)",
  "key": {"[1]": {"biological_target": "T1, Beta-secretase 1 (Homo sapiens, UniProt P56817)", "T1 sequence (P56817 whole entry)": "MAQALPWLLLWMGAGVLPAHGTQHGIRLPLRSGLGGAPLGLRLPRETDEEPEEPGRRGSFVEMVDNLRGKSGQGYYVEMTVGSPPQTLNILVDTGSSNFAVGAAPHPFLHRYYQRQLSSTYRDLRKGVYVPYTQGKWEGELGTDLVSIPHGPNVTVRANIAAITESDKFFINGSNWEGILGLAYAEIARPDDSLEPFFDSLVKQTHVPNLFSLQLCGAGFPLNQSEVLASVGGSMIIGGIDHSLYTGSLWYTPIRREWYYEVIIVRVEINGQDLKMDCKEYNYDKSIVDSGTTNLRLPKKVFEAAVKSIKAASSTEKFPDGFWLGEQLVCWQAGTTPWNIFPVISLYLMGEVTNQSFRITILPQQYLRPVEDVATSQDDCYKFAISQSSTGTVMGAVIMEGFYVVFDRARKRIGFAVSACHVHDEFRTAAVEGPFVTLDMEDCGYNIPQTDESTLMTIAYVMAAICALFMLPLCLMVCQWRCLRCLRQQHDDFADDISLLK", "test": "Inhibition of recombinant human BACE-1 using SEVNLDAEFK as substrate at 10 uM after 90 mins by FRET assay"}, "[2]": {"biological_target": "T1, Beta-secretase 1", "test": "Inhibition of recombinant human BACE-1 using SEVNLDAEFK as substrate after 90 mins by FRET assay"}, "[3]": {"biological_target": "T1, Beta-secretase 1", "test": "Inhibition of recombinant human BACE-1 using SEVNLDAEFK as substrate at 50 uM after 90 mins by FRET assay"}, "[4]": {"organism": "Cavia porcellus", "test": "Antagonist activity at calcium channel albino guinea pig ileal longitudinal smooth muscle assessed as inhibition of KCl-induced contraction", "procedure,_shortened": "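Fasted guinea-pig ileal longitudinal smooth muscle, 2 cm segments under 0.5 g resting tension, contracted with 40 mM KCl. Compounds were added cumulatively, and relaxation was expressed as percent of control. IC30 (30% relaxation) was read graphically from the curves.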"}},
  "note": "Peptide text beside a SMILES is read from it. * marks the point of attachment. X1 = C[C@H](NC[C@H](C)N*)C(=O)N[C@@H](CCC(=O)O)C(=O)N[C@@H](Cc1ccccc1)C(=O)O",
  "data": [
    {"smiles": "CC1=C(C(=O)Nc2cc(C)on2)C(c2cccc([N+](=O)[O-])c2)C(C(=O)Nc2cc(C)on2)=C(C)N1", "values": [
      {"measurement": "inhibition", "setting": "[1]", "value": 11.6, "unit": "%"}
    ]},
    {"smiles": "CC(C)C[C@H](NC(=O)[C@H](CC(N)=O)NC(=O)[C@@H](NC(=O)[C@@H](N)CCC(=O)O)C(C)C)C(=O)N[C@@H](C)CN[C@@H](C)C(=O)N[C@@H](CCC(=O)O)C(=O)N[C@@H](Cc1ccccc1)C(=O)O", "note": "(H-EVNL-X1)", "values": [
      {"measurement": "IC50", "setting": "[2]", "value": 0.003, "unit": "µM"}
    ]},
    {"smiles": "CCOc1ccc2nc(NC(=O)C3=C(C)NC(C)=C(C(=O)Nc4nc5ccc(OCC)cc5s4)C3c3cccc([N+](=O)[O-])c3)sc2c1", "values": [
      {"measurement": "inhibition", "setting": "[1]", "value": 49.1, "unit": "%"},
      {"measurement": "inhibition", "setting": "[3]", "value": 94, "unit": "%"}
    ]},
    {"smiles": "COC(=O)C1=C(C)NC(C)=C(C(=O)OC)C1c1ccccc1[N+](=O)[O-]", "values": [
      {"measurement": "IC15", "setting": "[4]", "value": 0.00202, "unit": "µM"},
      {"measurement": "IC30", "setting": "[4]", "value": 0.00927, "unit": "µM"}
    ]},
    {"smiles": "CC1=C(C(=O)Nc2nc(C)cs2)C(c2ccco2)C(C(=O)Nc2nc(C)cs2)=C(C)N1", "values": [
      {"measurement": "IC15", "setting": "[4]", "value": 2.26, "unit": "µM"},
      {"measurement": "IC50", "setting": "[2]", "value": 6.78, "unit": "µM"},
      {"measurement": "inhibition", "setting": "[1]", "value": 66.4, "unit": "%"},
      {"measurement": "inhibition", "setting": "[3]", "value": 95.1, "unit": "%"}
    ]},
    {"smiles": "CC1=C(C(=O)Nc2cc(C)on2)C(c2ccc[nH]2)C(C(=O)Nc2cc(C)on2)=C(C)N1", "values": [
      {"measurement": "inhibition", "setting": "[1]", "value": 24.1, "unit": "%"},
      {"measurement": "inhibition", "setting": "[3]", "value": 57.4, "unit": "%"}
    ]},
    {"smiles": "COc1ccc(C2C(C(=O)Nc3nc(C)cs3)=C(C)NC(C)=C2C(=O)Nc2nc(C)cs2)cc1", "values": [
      {"measurement": "inhibition", "setting": "[1]", "value": 44.4, "unit": "%"},
      {"measurement": "inhibition", "setting": "[3]", "value": 86.3, "unit": "%"}
    ]},
    {"smiles": "CC1=C(C(=O)Nc2nc(C)cs2)C(c2cccc([N+](=O)[O-])c2)C(C(=O)Nc2nc(C)cs2)=C(C)N1", "values": [
      {"measurement": "inhibition", "setting": "[1]", "value": 34.8, "unit": "%"},
      {"measurement": "inhibition", "setting": "[3]", "value": 70.4, "unit": "%"}
    ]},
    {"smiles": "CC1=C(C(=O)Nc2nc3ccccc3s2)C(c2cccc([N+](=O)[O-])c2)C(C(=O)Nc2nc3ccccc3s2)=C(C)N1", "values": [
      {"measurement": "inhibition", "setting": "[1]", "value": 49.4, "unit": "%"},
      {"measurement": "inhibition", "setting": "[3]", "value": 56.2, "unit": "%"}
    ]},
    {"smiles": "CC1=C(C(=O)Nc2nc(C)cs2)C(c2ccccc2[N+](=O)[O-])C(C(=O)Nc2nc(C)cs2)=C(C)N1", "values": [
      {"measurement": "IC15", "setting": "[4]", "value": 1.82, "unit": "µM"},
      {"measurement": "IC50", "setting": "[2]", "value": 4.66, "unit": "µM"},
      {"measurement": "inhibition", "setting": "[1]", "value": 69.4, "unit": "%"},
      {"measurement": "inhibition", "setting": "[3]", "value": 95, "unit": "%"}
    ]},
    {"smiles": "CC1=C(C(=O)Nc2nccs2)C(c2ccc([N+](=O)[O-])cc2)C(C(=O)Nc2nccs2)=C(C)N1", "values": [
      {"measurement": "inhibition", "setting": "[1]", "value": 28.1, "unit": "%"},
      {"measurement": "inhibition", "setting": "[3]", "value": 46.8, "unit": "%"}
    ]},
    {"smiles": "CC1=C(C(=O)Nc2nc(C)cs2)C(c2ccc([N+](=O)[O-])cc2)C(C(=O)Nc2nc(C)cs2)=C(C)N1", "values": [
      {"measurement": "IC15", "setting": "[4]", "value": 4.63, "unit": "µM"},
      {"measurement": "IC50", "setting": "[2]", "value": 4.21, "unit": "µM"},
      {"measurement": "inhibition", "setting": "[1]", "value": 77.2, "unit": "%"},
      {"measurement": "inhibition", "setting": "[3]", "value": 88, "unit": "%"}
    ]},
    {"smiles": "CC1=C(C(=O)Nc2nc3ccccc3s2)C(c2ccccc2[N+](=O)[O-])C(C(=O)Nc2nc3ccccc3s2)=C(C)N1", "values": [
      {"measurement": "IC15", "setting": "[4]", "value": 6.47, "unit": "×10⁻⁷ M"},
      {"measurement": "IC50", "setting": "[2]", "value": 4.27, "unit": "µM"},
      {"measurement": "inhibition", "setting": "[1]", "value": 65.6, "unit": "%"},
      {"measurement": "inhibition", "setting": "[3]", "value": 87.2, "unit": "%"}
    ]},
    {"smiles": "CC1=C(C(=O)Nc2nc3ccccc3s2)C(c2ccc([N+](=O)[O-])cc2)C(C(=O)Nc2nc3ccccc3s2)=C(C)N1", "values": [
      {"measurement": "inhibition", "setting": "[1]", "value": 49.8, "unit": "%"},
      {"measurement": "inhibition", "setting": "[3]", "value": 90.8, "unit": "%"}
    ]},
    {"smiles": "CC1=C(C(=O)Nc2cc(C)on2)C(c2ccc([N+](=O)[O-])cc2)C(C(=O)Nc2cc(C)on2)=C(C)N1", "values": [
      {"measurement": "inhibition", "setting": "[1]", "value": 23.5, "unit": "%"},
      {"measurement": "inhibition", "setting": "[3]", "value": 43, "unit": "%"}
    ]},
    {"smiles": "CC1=C(C(=O)Nc2cc(C)on2)C(c2ccccc2[N+](=O)[O-])C(C(=O)Nc2cc(C)on2)=C(C)N1", "values": [
      {"measurement": "inhibition", "setting": "[1]", "value": 12.7, "unit": "%"},
      {"measurement": "inhibition", "setting": "[3]", "value": 54, "unit": "%"}
    ]},
    {"smiles": "CC1=C(C(=O)Nc2nc3ccccc3s2)C(c2ccccc2)C(C(=O)Nc2nc3ccccc3s2)=C(C)N1", "values": [
      {"measurement": "inhibition", "setting": "[1]", "value": 44.9, "unit": "%"}
    ]}
  ]
}
